# Assay results from the EternaBench riboswitch data.
# System: MS2 coat protein
# Assay: apparent Kd, MS2 coat protein; higher = weaker binding; RNA-MaP array; FMN 200 µM where present
# Procedure, shortened: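 Stalled E. coli RNA polymerase transcribed each design on Illumina sequencing-chip clusters. The clusters were titrated with SNAP-549-labelled MS2 coat protein, starting at 0.7 or 1.5 nM and doubling up to 3 µM, first without ligand and then with constant ligand, in 100 mM Tris-HCl pH 7.5, 80 mM KCl, 4 mM MgCl2, BSA, DTT, yeast tRNA and Tween-20. Green signal was normalised to red-channel RNA signal and to the control-cluster median Fmax. The apparent Kd is the median of filtered binding-curve fits made for each cluster.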
# [1] = designed as: OFF switch for flavin mononucleotide, no ligand
# [2] = ligand present: flavin mononucleotide, designed as: OFF switch for flavin mononucleotide
# [3] = designed as: ON switch for flavin mononucleotide, no ligand
# [4] = ligand present: flavin mononucleotide, designed as: ON switch for flavin mononucleotide
Sequence,apparent Kd [1] [nM],apparent Kd [2] [nM],apparent Kd [3] [nM],apparent Kd [4] [nM]
AUGUUGAGCAGUGUAUUAAGAUCACAUGAGGAUCACCCAUGUAGAAGGCACGAGCUGAUCGCUCGUGAGGAUAUGCAUCACUGC,7.12,29.2,–,–
GUCAGCUCGUGAGGAUAUACAACACUGCUUCGGCAGUGUAUUAAGAUCACAUGAGGAUCACCCAUGUAGAAGGCACUAGCUGAU,13.9,256,–,–
CCAGAGAUAUGAGGAUAUCGAGUGGAAUACACUCGAGAAGGCAUGUGAAUACAUGAGGAUCACCCAUGUGAUCAAUACUCUGGA,–,–,171,32.6
GUGGUCAGACAUGAGGAUCACCCAUGUGGAAUAAAUAAGGGAGAGGAUAUAUAAUAUAGGAUAUAAUAGAAGGCUCGGUUGGUG,–,–,82.5,111
UUUCCCUGGCAAGGAUAUCCUGUGCGGUUCCGGCUCGUGUCUGUUACAUGAGGAUCACCCAUGUGGGAGAAGGUGCCUGUGGCU,53.2,232,–,–
AAGAAAGAAACAUAGGAUAUCAAGGAUAUAACAUGAGGAUCACCCAUGUAAAUACGAAAGUAUAAUGAGAAGGAUGGAUGAUCUAC,–,–,238,437
GAGAAGUCAGGAUAUGCUGCUCGUCACUUGCGUGAUGAGUAGCAGAAGGGACAUGAGGAUCACCCAUGUGGAAA,107,202,–,–
AUAAAAGUGACAUGAGGAUCACCCAUGUGAAUUAGUAGUAGCAGAAGGCACGUGGGAAGACCAAGUGAGGAUAUGUAACUUUAG,–,–,625,59.2
AAGUAGAUCCGAGGAUAUACAAAGUGGAAUCGCUACAUGAGGAUCACCCAUGUAGAAGGCGGAUCUACAGGUACUAAAGUACCA,8.01,68.3,–,–
UCACAGGUUUAAGGCGUUCCCAGACAUGAGGAUCACCCAUGUAGAAGGACCGUAAGAAAUUUUCGGUAGGAUAUACAUUCAGGG,28,31.9,–,–
UUACUCAUGUAAGGAUAUGCAGCCGUUUCGGCUGCAGAAGGUACUAUAAUACAUGAGGAUCACCCAUGUCUAUAAACUAAAGAC,–,–,84.2,45.8
CCUGGAUCAUGAGGAUAUGGCACCUUAUUGGUGCCAGAAGGCAUGUCUCUUGACAUGAGGAUCACCCAUGUAAUAAAUUCCAGG,–,–,1020,124
CUAGUAUAUCAGGAUAUGAUUUUGUGUAGUUGGUCAGAAGGGAUGACAUGAGGAUCACCCAUGUUAAGGGAUGA,94.2,108,–,–
CAAUUGGCACAGAAGGGUGACAUGAGGAUCACCCAUGUAGCGUGGCACUCAGGAGAAGCCACGCCACAGGAUAUGUGCGGGCAC,–,–,34.6,41.6
UUUUACUUAGGAUAUACAUUUUUUUAUUUAUUUAUAAUAUUACAUGAGGAUCACCCAUGUAGAAGGGAGAUUUU,77,63.4,–,–
ACUGACAUGAGGAUCACCCAUGUCUUGAAUAGGUCAAAUUCACAGGAUAUGCGCUUUGACAGGGCGCAGAAGGGUGAUGCAAUG,–,–,70.2,11.8
GUCCUUAACAAGGAUAUCGGGCGGGUUUUUGUUUGAGAAGGUGUGACAUGAGGAUCACCCAUGUGGCGCGUGGG,355,383,–,–
GGUGCGUCUGUGAGGAUAUGCUGGUCCUUGGAUCAGCAGAAGGCACAUGAGGAUCACCCAUGUGGUGUCGUACC,233,129,–,–

Sequence,apparent Kd [1] [nM],apparent Kd [2] [nM],apparent Kd [3] [nM],apparent Kd [4] [nM]
AAAUAGUUAGGAUAUACAUGAGGAUCACCCAUGUGGACUUAUGGCGAUUAAUUUAGUGGUAGAAGGGACUCAAA,53.8,51.4,–,–
GCGUUGAACGAGAAGGCCACUACAUGAGGAUCACCCAUGUCGUAGAGUAUUGGAGGAUAUCGAUAGGCGUCUCAUGAGGACAUA,23.6,11.6,–,–
AUAUGAGAAGCAGGAUAUGUGAAAAAAAAACAUACAGAAGGGUUUAUGGAAAAACAUGAGGAUCACCCAUGUUCUUUGUGAUGA,–,–,33.5,32.4
AUACGAAAGAUAGGAUAUACUGAGGUUGAAUGGGUAGAAGGAUCGAUAGUGGAGAAGACAUGAGGAUCACCCAUGUUGUGGAUU,–,–,681,217
UGUCAUUUACAGAAGGGUAGUUGGGUUUUACAUGAGGAUCACCCAUGUUUUACAGGAUAUGUGUUUUGUUACUAUUAAAGUUCA,66.5,123,–,–
UCCUCGGUACGAGGAUAUUCACGACGGUGUUCGGAAGAAGGCGUACAUGAGGAUCACCCAUGUCCGUCGAAAGGACUAACCGGG,49,68.5,–,–
AAAACAUGAGGAUCACCCAUGUAAAGAACGCUUAAUAGAUCUGAGGAUAUACUAGAAUUUAGGUAGUAGAAGGCAGUGGGUACA,–,–,46.6,30.7
CUUUAGUGAGGAUAUCAGUAGUAAUACAAUAGUAUUACUGCUGAGAAGGCACAUGAGGAUCACCCAUGUUCCUC,38.1,169,–,–
UAUUAAUGCAAGGAUAUGCUUUUAAUUUUUUUUGCAGAAGGUGCAACAUGAGGAUCACCCAUGUUUCCGGGUAU,26.5,39.1,–,–
AGAUUUUUUACAGGAUAUGUUAGUUUACAGUUGAUUGGUUAUUACAUUAUGACAGAAGGGUAGAACAUGAGGAUCACCCAUGUA,–,–,374,174
GAUCAACAUGAGGAUCACCCAUGUGAGGAUAUGAUACUAUGUACUUCGGUACAUAGUAUCAGAAGGCAUGUGGA,158,39.4,–,–
UCAUGUUAGCAGGAUAUGCUAUUUAUCUUUUAUGCAGAAGGGCUUACAUGAGGAUCACCCAUGUAUUAAGUCUU,18.9,52.5,–,–
GCGAUUUUGUAAGGAUAUACACGAGUUUUAAGUGUAGAAGGUACUUACAUGAGGAUCACCCAUGUAUAAAUGUAUAAUAGUCGC,–,–,9.11,7.51
GGAUAGGACAGAGGAUAUACGUGCUCGAGAUACUAGCAAAAUUUCCUCACAUGAGGAUCACCCAUGUAGAAGGCUGUCCUAUCG,28.7,255,–,–
CUUUUGUGAGGAUAUUAGUAGUAAAAAAAUAAAAUUACUACUGAGAAGGCACAUGAGGAUCACCCAUGUUCCUU,14.8,39,–,–
AUAAUUUUAUAUAUCUAUUUAAUCAGAAGGCAUAACAUGAGGAUCACCCAUGUAAAUUAAUGUUAUGAGGAUAUGAUAUGGUUA,11.3,78,–,–
GCUGUGGCAUGAGGAUAUGCUCAGCUUUGCUGAGCAGAAGGCAUGUCAAUAGACAUGAGGAUCACCCAUGUAGUUAACACAGCA,–,–,462,32.9
GCGUCAGAAUUAAUUGUGACAUACAGAAGGCAAAAGUAAGGAUAAGACAUGAGGAUCACCCAUGUUGAGGAUAUGUAGAGAAUC,10.7,8.64,–,–
